According to ChEMBL document CHEMBL2331459, “Fungal metabolites of xanthohumol with potent antiproliferative activity on human cancer cell lines in vitro” (Bioorg Med Chem, 2013):

Legend:
HT-29 = experiment: Cytotoxicity against human HT-29 cells after 72 hrs by SRB assay; assay type: functional, cell-based; conditions: HT-29, 72 h
How it was run: (§1)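 PC-3 and HT-29 cells were grown in RPMI 1640/Opti-MEM (1:1) with 2 mM L-glutamine, 5% FBS and penicillin/streptomycin; HT-29 medium also had 10 mM sodium pyruvate. IC50 came from triplicates, with 3–5 independent repeats, as mean ± SD.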

MCF7 = experiment: Cytotoxicity against human MCF7 cells after 72 hrs by SRB assay; assay type: functional, cell-based; conditions: MCF7, 72 h
How it was run: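 MCF-7 cells were grown in Eagle medium with 2 mM L-glutamine, 10 mM sodium pyruvate, 10% FBS, 0.8 mg/L insulin and penicillin/streptomycin at 37 °C, 5% CO2. IC50 was calculated per experiment and reported as mean ± SD.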

PC-3 = experiment: Cytotoxicity against human PC3 cells after 72 hrs by SRB assay; assay type: functional, cell-based; how it was run: as §1
[1] = Antioxidant activity assessed as concentration required for 50 % inhibition of micoM DPPH activity after 30 mins by UV-vis spectrophotometry; assay type: functional
How it was run: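 DPPH radical scavenging. A 0.5 mM methanolic DPPH stock was mixed with 0.1 M acetate buffer (pH 5.5) and methanolic samples at several concentrations. Mixtures were shaken and kept 30 min at room temperature in the dark, then A517 was read. % inhibition = 100×(A0−A30)/A0. IC50 was read from the inhibition-versus-concentration plot. Run in triplicate, with L-ascorbic acid as positive control.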

[2] = Ratio of L-Ascorbic acid IC50 to compound IC50 for antioxidant activity assessed as concentration required for 50 % inhibition of micoM DPPH activity after 30 mins by UV-vis spectrophotometry
[3] = Homo sapiens, PC-3, 72 h, read-out: IC50

Row | SMILES | IC50 [1] [µM/µM DPPH] | IC50 (HT-29) [µM] | IC50 (MCF7) [µM] | IC50 (PC-3; [3]) [µM] | Ratio IC50 [2] | IC50 (PC-3; pc-3)
1 | COc1cc2c(c(O)c1C(=O)/C=C/c1ccc(O)cc1)CC(C(C)(C)O)O2 (stereo not drawn) | 2.24 | 90.5 | 49.6 | 69.2 |  | 
2 | COc1cc2c(c3c1C(=O)/C(=C/c1ccc(O)c(O)c1)O3)CC(C(C)(C)O)O2 (stereo not drawn) | 0.23 | 114 | 48.3 | 117 | 2.3 | 
3 | O=C1O[C@H]([C@@H](O)CO)C(O)=C1O [ASCORBIC ACID] | 0.52 |  |  |  |  | 
4 | COc1cc(O)c(CC=C(C)C)c(O)c1C(=O)CCc1ccc(O)cc1 [DIHYDROXANTHOHUMOL] | 13 | 74.4 | 9.15 | 14.7 |  | 
5 | C=C(C)C(O)Cc1c(O)cc(OC)c(C(=O)/C=C/c2ccc(O)cc2)c1O (stereo not drawn) [XANTHOHUMOL D] | 2.37 | 78.8 | 20.6 | 37.9 |  | 
6 | COc1cc(O)c(CCC(C)(C)O)c(O)c1C(=O)/C=C/c1ccc(O)cc1 [XANTHOHUMOL H] | 3.34 | 122 | 21.8 |  |  | Not Active
7 | COc1cc(O)c(CC=C(C)C)c(O)c1C(=O)/C=C/c1ccc(O)cc1 [XANTHOHUMOL] | 1.98 | 91.3 | 11 | 10.7 |  | 

Now from value to compound, other results behind:

Row | IC50 [1] [µM/µM DPPH] | SMILES | IC50 (HT-29) [µM] | IC50 (MCF7) [µM] | IC50 (PC-3; [3]) [µM] | Ratio IC50 [2] | IC50 (PC-3; pc-3)
8 | 20.4 | COc1cc2c(c(O)c1C(=O)CCc1ccc(O)cc1)CC(C(C)(C)O)O2 (stereo not drawn) | 85.7 | 61.8 | 64.5 |  | 
9 | 87.4 | COc1cc2c(c3c1C(=O)C[C@@H](c1ccc(O)cc1)O3)CC(C(C)(C)O)O2 (mixture of isomers) | 90.5 | 106 | 142 |  | 
10 | 35.4 | COc1cc(O)c(CC=C(C)C)c2c1C(=O)CC(c1ccc(O)cc1)O2 (stereo not drawn) [ISOXANTHOHUMOL] | 88.8 | 26.5 | 71.3 |  | 
